Published values collected from several papers.
Lines come from different studies, so protocols differ.
Target: cAMP-dependent protein kinase catalytic subunit PRKX (PRKX, Homo sapiens, UniProt P51817)
One construct used (P51817 1-358): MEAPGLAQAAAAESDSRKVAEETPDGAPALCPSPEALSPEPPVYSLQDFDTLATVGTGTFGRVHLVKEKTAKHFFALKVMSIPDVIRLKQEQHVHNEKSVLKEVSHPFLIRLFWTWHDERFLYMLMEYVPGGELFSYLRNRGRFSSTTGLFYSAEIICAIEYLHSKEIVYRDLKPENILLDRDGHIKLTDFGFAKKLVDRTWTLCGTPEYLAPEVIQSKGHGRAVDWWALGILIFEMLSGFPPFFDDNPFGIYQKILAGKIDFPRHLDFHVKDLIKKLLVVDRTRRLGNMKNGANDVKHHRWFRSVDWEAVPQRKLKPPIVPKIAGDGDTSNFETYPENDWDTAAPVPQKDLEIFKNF

SMILES	effect on	mode	technique	concentration	quantity	result
Cn1cncc1[C@@](O)(COc1ccc(C#N)cc1-c1ccc(OC(F)(F)F)cc1)c1ccc(C#N)cc1	cell-free assay	–	competition with immobilised ligand	1 µM	remaining binding	94%
Cn1cc(-c2cc(F)cc(N3CCn4c(cc5c4CCCC5)C3=O)c2CO)cc(Nc2ccc(N3CCN(C4COC4)CC3)cn2)c1=O	enzyme activity	inhibitor	–	0.1 µM	inhibition	17%
COc1cc(Nc2ncc(F)c(Nc3ccc4c(n3)NC(=O)C(C)(C)O4)n2)cc(OC)c1OC	binding	–	–	10 µM	inhibition	0%
COc1ncccc1-c1cnn2ccc(N3CCN(C(=O)OC(C)C)CC3)nc12	binding	–	competition with immobilised ligand	1 µM	remaining binding	100%
Nc1ncc(-c2nc(N3CCOCC3)nc(N3CCOCC3)n2)c(C(F)F)n1	binding	–	competition with immobilised ligand	10 µM	remaining binding	90%
CC(C)(C)c1cc(C=C(C#N)C#N)cc(Br)c1O	enzyme activity	inhibitor	–	0.5 µM	remaining activity	102%
Cc1nn(C)cc1-c1nc2c(N3CCN(Cc4ccc(Cl)cc4)CC3)c(Cl)cnc2[nH]1	binding	–	competition with immobilised ligand	1 µM	remaining binding	18%
Cn1cc(-c2cccc(N3CCc4c(sc5c4CC(C)(C)C5)C3=O)c2CO)cc(Nc2ccncn2)c1=O	enzyme activity	inhibitor	–	1 µM	inhibition	1%
O=c1[nH]c2ccccc2n1C1CCN(Cc2ccc(-c3[nH]c4cc5ncnc5cc4nc3-c3ccccc3)cc2)CC1	cell-free assay	–	–	0.5 µM	remaining signal	101%
